Assays:
[1] = biological target: T1, Chemerin-like receptor 1 (Homo sapiens, UniProt Q99788); test: Inhibition of chemR23 in human CAL1 cells assessed as inhibition of chemerin-induced intracellular calcium ion concentration preincubated for 45 mins followed by human chemerin addition by FDSS6000 analysis; format: functional, cell-based
T1 sequence (Q99788 whole entry): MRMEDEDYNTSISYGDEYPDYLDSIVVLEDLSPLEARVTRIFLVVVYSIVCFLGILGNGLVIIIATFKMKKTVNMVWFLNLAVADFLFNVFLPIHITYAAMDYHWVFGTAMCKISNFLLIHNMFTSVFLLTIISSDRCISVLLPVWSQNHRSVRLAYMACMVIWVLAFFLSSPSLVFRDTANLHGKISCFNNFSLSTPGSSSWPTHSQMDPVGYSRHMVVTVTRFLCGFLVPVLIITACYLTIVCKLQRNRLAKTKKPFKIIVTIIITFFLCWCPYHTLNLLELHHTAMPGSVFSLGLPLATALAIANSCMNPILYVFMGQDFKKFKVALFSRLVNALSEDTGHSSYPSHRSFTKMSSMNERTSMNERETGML

[2] = Cmax in cynomolgus monkey at 1 mg/kg, po administered as cassette dose by LC-MS/MS analysis; format: ADME, organism-based, Macaca fascicularis; design: route oral, dose 1 mg/kg; details: in vivo
Procedure, shortened: (§1)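 Cassette oral dosing, 1.0 mg/kg as a suspension in 0.5% methylcellulose, to fed cynomolgus monkeys. Plasma was obtained from blood, deproteinized with ice-cold acetonitrile containing internal standard, and measured by LC/MS/MS against a calibration curve using analyte/IS peak-area ratios. Values are means of three determinations.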

[3] = AUC (0 to infinity) in cynomolgus monkey at 1 mg/kg, po administered as cassette dose by LC-MS/MS analysis; format: ADME, organism-based, Macaca fascicularis; design: time infinity, route oral, dose 1 mg/kg; details: in vivo; procedure, shortened: as §1
[4] = Half-life in cynomolgus monkey at 1 mg/kg, po administered as cassette dose by LC-MS/MS analysis; format: ADME, organism-based, Macaca fascicularis; details: in vivo; procedure, shortened: as §1
[5] = Fraction unbound in cynomolgus monkey plasma at 1 mg/kg, po administered as cassette dose incubated for 16 to 24 hrs by equilibrium dialysis based LC-MS analysis; format: ADME, organism-based, Macaca fascicularis; details: in vivo, time 16-24 hrs
Procedure, shortened: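 Monkey plasma diluted with PBS and spiked with compound at 1 µM (final DMSO 0.05% v/v) was equilibrium-dialysed against PBS (membrane MWCO 12000–14000) for 16–24 h at 37 °C in a CO2 incubator. Both sides were deproteinized with acetonitrile containing IS and analysed by LC-MS/MS. Undiluted fu,p was calculated from the diluted value using the dilution factor.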

[6] = Oral bioavailability in cynomolgus monkey at 1 mg/kg and 0.1 mg/kg, iv administered as cassette dose by LC-MS/MS analysis; format: ADME, organism-based, Macaca fascicularis; details: in vivo
Procedure, shortened: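 Plasma was deproteinized with ice-cold acetonitrile containing internal standard and quantified by LC/MS/MS against a calibration curve from analyte/IS peak-area ratios. Values are means of three determinations.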

[7] = Half-life in cynomolgus monkey at 10 mg/kg, po by LC-MS/MS analysis; format: ADME, organism-based, Macaca fascicularis; details: in vivo
Procedure, shortened: (§2)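 Single-compound oral dosing, 10 mg/kg as a suspension in 0.5% methylcellulose, to fed cynomolgus monkeys. Plasma was deproteinized with ice-cold acetonitrile plus internal standard and quantified by LC/MS/MS from analyte/IS peak-area ratios on a calibration curve. Values are means of three determinations.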

[8] = MRT in cynomolgus monkey at 10 mg/kg, po by LC-MS/MS; format: ADME, organism-based, Macaca fascicularis; details: in vivo; procedure, shortened: as §2
[9] = AUC (0 to infinity) in cynomolgus monkey at 10 mg/kg, po by LC-MS/MS analysis; format: ADME, organism-based, Macaca fascicularis; design: time infinity, route oral, dose 10 mg/kg; details: in vivo; procedure, shortened: as §2
[10] = Ratio of fraction unbound in cynomolgus monkey plasma at 10 mg/kg to IC50 of inhibition of chemR23 in human CAL1 cells; format: organism-based; details: in vivo
[11] = Cmax in cynomolgus monkey at 10 mg/kg, po by LC-MS/MS analysis; format: ADME, organism-based, Macaca fascicularis; design: route oral, dose 10 mg/kg; details: in vivo; procedure, shortened: as §2
[12] = Plasma concentration in cynomolgus monkey at 50 mg/kg, po measured at 4 hrs of administration; format: ADME, organism-based, Macaca fascicularis
Procedure, shortened: (§3)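 Cynomolgus monkeys received 50 mg/kg orally as a suspension in 0.5% methylcellulose. Plasma concentrations were measured at 2, 4 and 8 h post-dose, and each animal was reported individually.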

[13] = Plasma concentration in cynomolgus monkey at 50 mg/kg, po measured at 8 hrs of administration; format: ADME, organism-based, Macaca fascicularis; procedure, shortened: as §3
[14] = Drug concentration in cynomolgus monkey at 10 mg/kg, po by LC-MS/MS analysis measured upto 8 hrs; format: ADME, organism-based, Macaca fascicularis; details: in vivo, read-out: Ct; procedure, shortened: as §2
[15] = species: Macaca fascicularis; test: Induction of chemR23 internalization in whole blood of cynomolgus monkey assessed as internalization rate at 100 uM by flow cytometric analysis relative to control; format: tissue-based
[16] = Induction of chemR23 internalization on pDCs of cynomolgus monkey assessed as chemR23 expression relative to pre-dose at 50 mg/kg, po measured at 4 hrs of administration by flow cytometric analysis
[17] = Induction of chemR23 internalization on pDCs of cynomolgus monkey assessed as chemR23 expression relative to pre-dose at 50 mg/kg, po measured at 2 hrs of administration by flow cytometric analysis
[18] = species: Macaca fascicularis; test: Induction of chemR23 internalization in whole blood of cynomolgus monkey assessed as internalization rate at 30 uM by flow cytometric analysis relative to control; format: tissue-based
[19] = Induction of chemR23 internalization on pDCs of cynomolgus monkey assessed as internalization rate at 50 mg/kg, po measured after 4 hrs of administration by flow cytometric analysis relative to control; format: functional, Macaca fascicularis
Procedure, shortened: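 Cynomolgus monkeys received 50 mg/kg orally as a suspension in 0.5% methylcellulose. Blood was drawn before dosing and at 2, 4 and 8 h. pDCs (HLA-DR+CD123+) were stained for ChemR23 and read by flow cytometry as GeoMFI. Internalization was expressed as expression at each time relative to pre-dose. Each animal was reported individually.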

[20] = Induction of chemR23 internalization on pDCs of cynomolgus monkey assessed as chemR23 expression relative to pre-dose at 50 mg/kg, po measured at 8 hrs of administration by flow cytometric analysis
[21] = Plasma concentration in cynomolgus monkey at 50 mg/kg, po measured at 2 hrs of administration; format: ADME, organism-based, Macaca fascicularis; procedure, shortened: as §3

Row | SMILES | IC50 [1] [µM] | Cmax [2] [ng/mL] | AUC(0-inf) [3] [ng·h/mL] | half-life [4] [h] | Fu [5] | other results
1 | CCCCN(c1nc2c(C(=O)O)cccc2o1)[C@H](C)c1ccc(-c2ccccc2-c2nnn[nH]2)cc1 | 0.017 | 115 | 429 | 3.7 | 0.0285 fraction (unitless) | bioavailability [6]: 8.2%
2 | CCCCN(c1nc2c(C(=O)O)cccc2o1)[C@H](C)c1ccc(-c2cc(Cl)ccc2-c2nc(=O)o[nH]2)cc1 | 0.0012 | 361 | 1040 | 2 | 0.0135 fraction (unitless) | half-life [7]: 2 h; MRT [8]: 4.1 h; AUC(0-inf) [9]: 7090 ng·h/mL; Ratio [10]: 0.5; Cmax [11]: 2110 ng/mL; bioavailability [6]: 42%
3 | CCCCN(c1nc2ccccc2o1)[C@H](C)c1ccc(-c2ccc(Cl)cc2-c2nnn[nH]2)cc1 | > 3 |  |  |  |  | 
4 | CCCCN(c1nc2ccccc2o1)[C@H](C)c1ccc(-c2c(F)cccc2-c2nnn[nH]2)cc1 | 0.16 |  |  |  |  | 
5 | CCCCN(c1nc2ccccc2o1)[C@H](C)c1ccc(-c2c(C)cccc2-c2nnn[nH]2)cc1 | 0.21 |  |  |  |  | 
6 | CCCCN(c1nc2c(CO)cccc2o1)[C@H](C)c1ccc(-c2ccccc2-c2nnn[nH]2)cc1 | 0.024 | 9.68 | 20 | 1.6 | 0.112 fraction (unitless) | bioavailability [6]: 0.8%
7 | CCCCN(c1nc2c(-c3ccncc3)cccc2o1)[C@H](C)c1ccc(-c2ccccc2-c2nnn[nH]2)cc1 | 0.3 |  |  |  |  | 
8 | CCCCN(c1nc2c(NS(C)(=O)=O)cccc2o1)[C@H](C)c1ccc(-c2ccccc2-c2nnn[nH]2)cc1 | 0.014 | 26.5 | 73.8 | 4.7 | 0.0203 fraction (unitless) | 
9 | CCCCN(c1nc2c(C(=O)NS(C)(=O)=O)cccc2o1)[C@H](C)c1ccc(-c2ccccc2-c2nnn[nH]2)cc1 | 0.014 | 22.6 | 22.2 | 2.7 | 0.103 fraction (unitless) | 
10 | C[C@H](c1ccc(-c2ccccc2-c2nc(=O)o[nH]2)cc1)N(CC1CC1)c1nc2c(C(=O)O)cccc2o1 | 0.011 | 3830 | 11600 | 2.6 | 0.00851 fraction (unitless) | bioavailability [6]: 60%
11 | C[C@H](c1ccc(-c2cc(Cl)ccc2-c2nc(=O)o[nH]2)cc1)N(CC1CC1)c1nc2c(C(=O)O)cccc2o1 |  | 518 | 1300 | 0.8 | 0.0108 fraction (unitless) | 
12 | CCCCN(c1nc2ccccc2o1)[C@H](C)c1ccc(-c2cc(C)ccc2-c2nnn[nH]2)cc1 | 0.053 |  |  |  |  | 
13 | CCCCN(c1nc2c(-c3ccccn3)cccc2o1)[C@H](C)c1ccc(-c2ccccc2-c2nnn[nH]2)cc1 |  | 64 | 248 | 5.9 | 0.129 fraction (unitless) | 
14 | CCCCN(c1nc2c(NC(C)=O)cccc2o1)[C@H](C)c1ccc(-c2ccccc2-c2nnn[nH]2)cc1 | 0.022 | 13.2 | 41.6 | 2.2 | 0.102 fraction (unitless) | 
15 | CCCCN(c1nc2c(-n3cccn3)cccc2o1)[C@H](C)c1ccc(-c2ccccc2-c2nnn[nH]2)cc1 | 0.33 |  |  |  |  | 
16 | CCCCN(c1nc2c(-c3nccn3C)cccc2o1)[C@H](C)c1ccc(-c2ccccc2-c2nnn[nH]2)cc1 |  | 79.9 | 152 | 3.9 | 0.299 fraction (unitless) | bioavailability [6]: 7.5%

Row | SMILES | IC50 [1] [µM] | Cmax [2] [ng/mL] | AUC(0-inf) [3] [ng·h/mL] | half-life [4] [h] | Fu [5] | other results
17 | CCCCN(c1nc2ccccc2o1)[C@H](C)c1ccc(-c2ccccc2-c2nnn[nH]2)cc1 |  | 12.8 | 44.3 | 3.2 | 0.0713 fraction (unitless) | bioavailability [6]: 1.8%
18 | CCCCN(c1nc2c(C(=O)N(C)C)cccc2o1)[C@H](C)c1ccc(-c2ccccc2-c2nnn[nH]2)cc1 | 0.013 | 27.5 | 104 | 3.2 | 0.411 fraction (unitless) | bioavailability [6]: 6.7%
19 | CCCCN(c1nc2ccccc2o1)[C@H](C)c1ccc(-c2ccc(C(F)(F)F)cc2-c2nnn[nH]2)cc1 | > 3 |  |  |  |  | 
20 | CCCCN(c1nc2ccccc2o1)[C@H](C)c1ccc(-c2cc(C(F)(F)F)ccc2-c2nnn[nH]2)cc1 | 1.32 |  |  |  |  | 
21 | CCCCN(c1nc2c(-c3cccn3C)cccc2o1)[C@H](C)c1ccc(-c2ccccc2-c2nnn[nH]2)cc1 | 0.13 |  |  |  |  | 
22 | CCCCN(c1nc2c(C(=O)O)cccc2o1)[C@H](C)c1ccc(-c2cc(F)ccc2-c2nc(=O)o[nH]2)cc1 | 0.0027 | 610 | 1630 | 2.2 | 0.00736 fraction (unitless) | 
23 | C[C@H](c1ccc(-c2cc(F)ccc2-c2nc(=O)o[nH]2)cc1)N(CC1CC1)c1nc2c(C(=O)O)cccc2o1 | 0.0023 | 1490 | 4410 | 4.1 | 0.00977 fraction (unitless) | bioavailability [6]: 82%
24 | CCCCN(c1nc2c(C(=O)NC)cccc2o1)[C@H](C)c1ccc(-c2ccccc2-c2nnn[nH]2)cc1 |  | 9.74 | 25.7 | 1.3 | 0.0975 fraction (unitless) | 
25 | Cc1ccc(-c2nc(=O)o[nH]2)c(-c2ccc([C@@H](C)N(CC3CC3)c3nc4c(C(=O)O)cccc4o3)cc2)c1 | 0.0032 | 1490 | 4830 | 2.8 | 0.023 fraction (unitless) | half-life [7]: 1 h; concentration at 4 h [12]: 204 µM; concentration at 8 h [13]: 30.4 µM; MRT [8]: 2.9 h; concentration at 8 h [14]: 206 ng/mL; Activity [15]: 82%; AUC(0-inf) [9]: 22200 ng·h/mL; ChemR23 expression [16]: 10%; ChemR23 expression [17]: 30%; Activity [18]: 53%; Ratio [10]: 1; Activity [19]: 74%; Cmax [11]: 6950 ng/mL; ChemR23 expression [20]: 44%; bioavailability [6]: 58%; concentration at 2 h [21]: 178 µM
26 | CCCCN(c1nc2c(-c3cccnc3)cccc2o1)[C@H](C)c1ccc(-c2ccccc2-c2nnn[nH]2)cc1 | > 1 |  |  |  |  | 
27 | CCCCN(c1nc2ccccc2o1)[C@H](C)c1ccc(-c2ccc(C)cc2-c2nnn[nH]2)cc1 | 2.1 |  |  |  |  | 
28 | CCCCN(c1nc2ccccc2o1)[C@H](C)c1ccc(-c2cc(Cl)ccc2-c2nnn[nH]2)cc1 | 0.065 |  |  |  |  | 
29 | CCCCN(c1nc2ccccc2o1)[C@H](C)c1ccc(-c2cc(F)ccc2-c2nnn[nH]2)cc1 | 0.075 |  |  |  |  | 
30 | CCCCN(c1nc2ccccc2o1)[C@H](C)c1ccc(-c2ccc(OC)cc2-c2nnn[nH]2)cc1 | 3 |  |  |  |  | 
31 | CCCCN(c1nc2c(COC)cccc2o1)[C@H](C)c1ccc(-c2ccccc2-c2nnn[nH]2)cc1 | 0.029 |  |  |  |  | 

— ChEMBL document CHEMBL4725330, “The design, synthesis and evaluation of 2-aminobenzoxazole analogues as potent and orally efficacious ChemR23 inhibitors” (Bioorg Med Chem, 2020)
